Results published in ChEMBL document CHEMBL1123351, “Synthesis and pharmacological evaluation of some 6-substituted 7-methyl-1,4-dioxa-7-azaspiro[4.5]decanes as potential dopamine agonists” (1986).

How the values were obtained:
Type in all cases: functional
[1] = tested on: Felis catus; assay: Compound was tested in vivo for dopamine agonist activity in the cat cardioaccelerator nerve assay; conditions: read-out: ID50 (the source's name)
Method in brief: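 Cats anesthetized with pentobarbital sodium 30 mg/kg injected into the thoracic cavity. Compounds given intravenously at doses spaced 0.33 log intervals apart, with N = 3 per dose. Inhibition of cardioaccelerator nerve response measured.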

[2] = tested on: Rattus norvegicus; assay: Compound was tested in vivo for dopamine agonist activity in the rat rotation assay after intravenous administration at dose 3.5 (umol/kg)
[3] = tested on: Rattus norvegicus; assay: Compound was tested in vivo for dopamine agonist activity in the rat rotation assay after intravenous administration at dose 0.46 (umol/kg)
[4] = tested on: Rattus norvegicus; assay: Compound was tested in vivo for dopamine agonist activity in the rat rotation assay after intravenous administration at the 4.60 (umol/kg) dose
[5] = tested on: Rattus norvegicus; assay: Compound was tested in vivo for dopamine agonist activity in the rat rotation assay after intravenous administration at the dose 1.38 (umol/kg)

Compound | ED50 [1] [µmol/kg] | Inhibition [2] [%] | Inhibition [3] [%] | Inhibition [4] [%] | Inhibition [5] [%]
CN1CCCC2(OCCO2)C1Cc1c[nH]c2ccccc12 (stereo not drawn) | > 4 | 32 | – | – | –
CN1CCc2cccc3c2[C@H]1Cc1ccc(O)c(O)c1-3 [APOMORPHINE] | 0.0348 | – | – | – | –
CN1CCCC2(OCCO2)C1Cc1cccc2[nH]ccc12 (stereo not drawn) | 0.095 | – | – | – | –
CN1CCCC2(OCCO2)C1Cc1ccccc1 (stereo not drawn) | > 4 | – | 22 | 36 | 18
